High-throughput results from PubChem BioAssay.
This is a sample that favours compounds with a hit; in the whole collection about 1.9% have one here.
XiGFP reactiv = reactivates the inactive X chromosome in mouse fibroblasts. XiGFP mouse fibroblasts, % GFP-positive cells imaging, 3 d; cells co-treated with 5-aza-dC sensitizer; scaled so ellipticine positive control = 100%. activation, % at 7.58 µM. 360,000 tested, 0.055% active. AID 743238;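 active = mean normalized replicate activation at least 10% and every replicate at or above 10%; inconclusive = only one of the two criteria met; inactive = mean below 10% and not all replicates reach 10%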;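 note: 0% = median of on-plate neutral control wells and 100% = ellipticine 6 µM median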
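Assay system: SV40-immortalized XiGFP fibroblast cells, line 68-5-11; buffer or medium: DMEM plus 5-aza-dC sensitizer; compound: one concentration, pinned; timing: compounds 3 days, fix/stain 15 min at room temperature; benchmarks: positive control ellipticine, 6 µM final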
FN deposition inh = fibronectin deposition inhibition. AH1F fibroblasts, Alexa488-fibronectin deposition fluorescence, overnight. inhibition, % at 12.6 µM. 350,000 tested, 0.086% active. AID 743247;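 active = mean inhibition across replicates of 30% or more, regardless of how many single replicates reach that level; inconclusive = mean under 30% yet at least half of replicates reach 30%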;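 note: positive control wells lacked labelled fibronectin entirely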
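Assay system: AH1F fibroblasts assembling fluorescent fibronectin matrix; Amount: 10000 AH1F cells per well; Buffer or medium: DMEM, 2% serum; Probe or stimulus: Alexa488-fibronectin, 24 nM final in well; Doses: single compound dose, delivered by pin transfer; Incubation: 1 h adhesion, overnight exposure; Measured by: fluorescence 485/525 nm; Read-out: fibronectin deposition inhibition.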
F508del corr = CFTR F508del correction in bronchial cells; activity (quench increase), % at 7.58 µM; AID 720511; CFBE cells, YFP halide quenching; stimulated with forskolin plus potentiator P3; % fluorescence drop versus neutral controls; 350,000 tested, 0.36% active;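 active = mean added fluorescence quench of at least 8% versus neutral control, with both replicates also reaching 8%; inconclusive = only one of the mean or replicate conditions met; inactive = mean below 8% and not both replicates reaching 8%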;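 note: cells transiently co-express mutant CFTR-F508del with the halide-sensitive YFP; corrector assay measuring rescue of mutant channel to the surface after 24 h compound exposure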
Cneo AK release = Cryptococcus neoformans lysis via adenylate kinase release | C. neoformans lysis, adenylate kinase release luminescence, 4 h; normalised: neutral wells 0, clomiphene wells 100 | lysis activity, % at 15 µM | 360,000 tested, 0.2% active | AID 651654;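 active = mean lysis activity across replicates of at least 80%, whatever share of replicates individually reach that level; inactive = mean lysis activity below 80%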
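Material: C. neoformans cells; Schedule: 4 h static compound exposure, 37 °C, read 1 h post-reagent; Measured by: adenylate kinase release luminescence; Read-out: signal increase indicating cell lysis; Controls: Clomiphene as positive lysis control.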
DENV2 CPE = protects cells from dengue virus 2 cytopathic effect; 350,000 tested, 1.7% active; DENV2-infected cells, cytopathic effect rescue, plate reader; AID 651640; CPE inhibition, % at 9.99 µM; in the data active = CPE inhibition above about 20%, passing the limit was not always enough; inconclusive = no clear call, values can overlap the other calls; tested in BHK-21 cells;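 note: 0% = median of neutral control wells and 100% = median of positive control wells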
PGC1a acetyl inh = modulators of PGC1a acetylation; U2OS PGC1a acetylation, AlphaScreen anti-acetyl-lysine; with virally co-expressed GCN5 acetyltransferase; inhibition, % at 15.6 µM; 350,000 tested, 0.17% active;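 active = every replicate shows inhibition of at least 40%; inconclusive = mean inhibition at least 40% but some replicate below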;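 note: 0% = neutral control wells and 100% = positive control wells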
* marks the source's active call; other numbers are inactive results; ? = inconclusive; / = no result shown; ! = a repeat was not active.

SMILES | XiGFP reactiv | FN deposition inh | F508del corr | Cneo AK release | DENV2 CPE | PGC1a acetyl inh
Oc1ccc(C[C@@H]2CNCCN2CCc2cc(C(F)(F)F)cc(C(F)(F)F)c2)cc1 | 0.0 | 1.1 | 1.4 | 18.7 | 15.2 | /
CC(C)c1cn(CC[C@H]2CC[C@@H](NC(=O)C3CCCC3)[C@@H](CO)O2)nn1 | -0.1 | 4.9 | 0.3 | -2.3 | -5.1 | 8.8
O=c1nc(-c2ccccc2)c2ccccc2[nH]1 | / | / | / | 115.6* | / | -1.6
COc1ccc2c3c([nH]c2c1)[C@@H](CO)NCC31CCN(Cc2ccc(F)cc2)CC1 | 0.0 | -8.0 | 0.0 | / | 24.2* | 4.6
CCC(=O)N(C)C[C@H]1Oc2ncc(-c3ccccc3F)cc2C(=O)N([C@H](C)CO)C[C@@H]1C | 0.0 | -4.1 | 1.2 | 0.2 | 9.3 | -4.9
COc1ccc2cc(-c3ccccc3)ncc2c1 | 0.2 | 6.9 | 0.3 | -6.0 | -13.7 | 4.2
Cn1cc(C(=O)N/N=C/c2ccc3c(c2)OCO3)c2ccccc21 | 0.1 | -5.9 | 9.1* | 0.6 | -2.0 | /
COCC(=O)Nc1ccc2c(c1)OC[C@H](C)NC[C@@H](C)[C@@H](OC)CN(C)C2=O | 0.3 | -3.5 | / | 1.0 | 24.1* | /
CO[C@H]1CN(C)C(=O)c2cc(NC(=O)c3cnccn3)ccc2OC[C@H](C)N(CC2CC2)C[C@@H]1C | -0.1 | 8.3 | -0.3 | / | 35.0* | 6.6
Cc1ccc(NC2CCCN(C(=O)c3ccoc3)C2)cc1C (configuration not stated) | 0.0 | 2.4 | 3.2 | -4.2 | -0.4 | 0.1
C[C@@H]1CN([C@@H](C)CO)C(=O)c2cc(NS(=O)(=O)c3cccs3)ccc2O[C@@H](C)CCCCO[C@H]1CN(C)S(=O)(=O)c1cn(C)cn1 | 0.0 | / | 0.7 | -3.2 | 30.9* | -8.3
CCOC(=O)C1CN(S(=O)(=O)c2ccc(Cl)cc2)c2cc(S(=O)(=O)CC)ccc2O1 (configuration not stated) | 0.0 | -12.1 | 4.3 | / | 2.1 | -1.9
N#C[C@H]1[C@@H](c2ccc(C#CC3CCCC3)cc2)[C@H](CO)N1S(=O)(=O)c1ccccc1 | 0.1 | -6.0 | 3.7 | 1.8 | 20.9* | -0.5
CO[C@H]1CN(C)C(=O)c2ccc(NC(=O)C3CCC3)cc2OC[C@H](C)N(Cc2nccs2)C[C@H]1C | 0.2 | 4.0 | 1.0 | 2.2 | 16.3 | /
COc1ccccc1S(=O)(=O)N[C@@H]1CC[C@@H](CCNC(=O)C2CCCC2)O[C@@H]1CO | 0.0 | -1.3 | -0.8 | 43.7 | 20.1* | -6.3
CCC(=O)N1CC(=O)N2[C@H](CO)[C@H](c3ccc(-c4cccnc4)cc3)[C@H]2C1 | 0.0 | / | -0.1 | / | ? | 1.5
CC(C)(C)NC[C@@H](O)COc1cccc2c1CCCC2=O | 0.0 | -2.6 | -1.1 | -2.2 | 30.9* | /
C[C@H](CO)N1C[C@H](C)[C@@H](CN(C)C)OCCCC[C@H](C)Oc2ccc(NC(=O)NC3CCCCC3)cc2C1=O | 0.0 | / | -2.2 | -0.1 | 19.8 | 1.0
CCC1=C(OC(=O)N(CC)CC)N2C(=O)OC(=NCCc3c[nH]c4ccccc34)[C@]2(C)[C@H]2C1=CC[C@H]1C(=O)NC(=O)[C@H]12 | 0.0 | 8.0 | 2.6 | -1.8 | 27.2* | /
C[C@@H]1CN([C@@H](C)CO)C(=O)Cc2cc(NC(=O)Nc3ccccc3)ccc2O[C@H]1CN(C)Cc1ccncc1 | -0.8 | / | -1.1 | 9.5 | -5.5 | -8.4
Cc1c(NC(=O)/C(C#N)=C/c2ccc3ccccc3c2)c(=O)n(-c2ccccc2)n1C | / | / | -0.7 | 46.1 | -6.4 | 2.6
O=C(Nc1ccccc1)C1=C[C@H](c2csc3ccccc23)C[C@H](OCCCCO)O1 | 0.3 | -3.0 | 2.7 | 3.2 | 20.2*! | -4.1
CCCCOP(=O)(c1ccc(N(C)C)cc1)C(O)c1ccc(OC)cc1 (configuration not stated) | 0.4 | 1.4 | -1.0 | 1.2 | -2.0 | 82.0*
CCS(=O)(=O)Nc1ccc2c(c1)C(=O)N(C)C[C@H](OC)[C@@H](C)CN[C@@H](C)CO2 | -0.2 | -15.1 | / | -1.0 | 24.7* | /
C[C@H]1CCCCO[C@H](CN(C)C(=O)c2ccccc2)[C@@H](C)CN([C@@H](C)CO)C(=O)c2cc(NC(=O)Nc3ccccc3)ccc2O1 | 0.0 | -27.0 | 2.1 | 8.2 | 4.4 | -11.6
SMILES | XiGFP reactiv | FN deposition inh | F508del corr | Cneo AK release | DENV2 CPE | PGC1a acetyl inh
Cc1cc(NC(=O)CN2C(=O)NC3(CCCCCC3)C2=O)ccc1Br | 0.1 | -5.1 | 31.8* | -0.6 | 3.2 | -24.8
C[C@@H]1CC[C@@]23COC(=O)C2=CCC[C@@H]3[C@@]1(C)CC/C(=C/CO)CO | / | / | -3.3 | -1.0 | 18.3 | -5.4
COc1ccccc1CNC(=O)Nc1nc(C(N)Cc2ccc(Cl)cc2)cs1 (configuration not stated) | 0.1 | -0.5 | 8.3* | -1.6 | 13.0 | 6.0
CCCN1C[C@@H](C)[C@@H](OC)CN(C)C(=O)c2ccc(NC(=O)Nc3cccc(F)c3)cc2OC[C@H]1C | 0.0 | 5.3 | 3.3 | -4.2 | -1.7 | -5.6
Nc1nc(SCc2ccccc2)c2ncn(C3OC(CO)C(O)C3O)c2n1 (configuration not stated) | 0.0 | / | 2.8 | -0.3 | -3.0 | -7.5
O=C(NCc1nc2ccccc2[nH]1)C1=C[C@H](C2CC2)C[C@H](OCc2ccc(CO)cc2)O1 | 0.1 | 6.8 | -0.6 | 80.6*! | -12.2 | 4.3
CN(C)CC(=O)Nc1ccc2c(c1)[C@@H]1C[C@@H](CC(=O)N(C)C)O[C@@H](CO)[C@@H]1O2 | 0.2 | 10.4 | 1.5 | -5.0 | -6.1 | -0.4
CN1CCN(C(=O)C[C@H]2CC[C@H]3[C@H](COc4ccc(NC(=O)c5cscn5)cc4C(=O)N3C)O2)CC1 | 0.5 | -1.8 | 1.9 | 1.1 | -1.0 | 0.7
CO[C@@H]1CN(C)C(=O)c2cc(NC(=O)c3nc4ccccc4s3)ccc2OC[C@H](C)NC[C@H]1C | 0.0 | 13.4 | -2.3 | 0.0 | 24.2* | -6.0
CN(C(=O)c1ccc(NC(=O)Cc2cccc(NC(=O)C3CCN(C(=O)C4CCCCC4)CC3)c2)cc1)C1CC1 | 0.2 | -1.6 | -1.3 | -1.5 | -0.3 | -6.7
C[C@@H]1CN([C@@H](C)CO)C(=O)c2cc(NC(=O)CCC(F)(F)F)ccc2O[C@@H](C)CCCCO[C@H]1CN(C)C(=O)Nc1cccc2ccccc12 | 0.1 | 3.6 | 2.5 | 38.7 | 25.8* | -37.7
